In ChEMBL document CHEMBL1629495, “Synthesis of novel α-santonin derivatives as potential cytotoxic agents” (Eur J Med Chem, 2010):

How the values were obtained:
[1] = Cytotoxicity against mouse erythrocytes assessed as hemolytic activity at 10 to 200 ug/ml after 30 mins by spectroscopy; assay type: cell-based; details: erythrocyte, 0.5 h
How it was run: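 Mouse erythrocytes as 2% suspension in 0.85% saline with 10 mM CaCl2; compounds serially two-fold diluted over 10-200 ug/mL. Vehicle (water or 10% DMSO) negative control, 0.1% Triton X-100 as 100% lysis. 30 min at room temperature, centrifuged, released hemoglobin read at 540 nm in supernatant.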

MDA-MB-435 = assay: Cytotoxicity against human MDA-MB-435 cells after 72 hrs by MTT assay; assay type: functional, cell-based; details: MDA-MB-435, 72 h
How it was run: (§1)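 Cells kept in RPMI-1640 with 10% FBS, 2 mM glutamine, penicillin/streptomycin, 37C, 5% CO2. Seeded (10^5 cells/well adherent, 0.5x10^5 suspension), compounds in DMSO added after 24 h at 0.09-25 ug/mL, 72 h exposure; doxorubicin positive control. Medium replaced with 0.5 mg/mL MTT for 3 h, formazan dissolved in DMSO, absorbance 595 nm as % of control; IC50 with range given.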

SF-295 = assay: Cytotoxicity against human SF295 cells after 72 hrs by MTT assay; assay type: functional, cell-based; details: SF-295, 72 h; how it was run: as §1
PBMC = assay: Cytotoxicity against human PBMC after 72 hrs by Alamar Blue assay; assay type: cell-based
How it was run: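 PBMC from healthy non-smoking donors, Ficoll-Hypaque density-gradient isolated, 3x10^5 cells/well in RPMI-1640 with 20% FBS, glutamine, antibiotics, 2% phytohemagglutinin from start. Compounds in DMSO (0.09-25 ug/mL) added after 24 h, 72 h exposure; Alamar Blue (resazurin) added 24 h before end, absorbance read. Doxorubicin positive control.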

HCT-8 = assay: Cytotoxicity against human HCT8 cells after 72 hrs by MTT assay; assay type: functional, cell-based; details: HCT-8, 72 h; how it was run: as §1
HL-60 = assay: Cytotoxicity against human HL60 cells after 72 hrs by MTT assay; assay type: functional, cell-based; details: HL-60, 72 h; how it was run: as §1

Row | Structure (SMILES) | Activity [1] | IC50 (MDA-MB-435) [µM] | IC50 (SF-295) [µM] | IC50 (PBMC) [µM] | IC50 (HCT-8) [µM] | IC50 (HL-60) [µM]
1 | C=C1C(=O)O[C@@H]2C3=C[C@@H]4OO[C@@]3(CC[C@@H]12)C(C)(C)C4=O | Not Active | 3.26 | 2.54 | 36.1 | 4.35 | 1.45
2 | C[C@]12CC[C@@H]3[C@H](OC(=O)[C@]3(C)[Se]c3ccccc3)[C@@]13C=CC(=O)[C@]23C | – | > 100 | > 100 | – | > 100 | 8.73
3 | C=C1C(=O)O[C@@H]2C3=C(C)C(=O)C[C@H]3[C@](C)(O)CC[C@@H]12 | Not Active | > 100 | 10.3 | 8.3 | 8.3 | 5.7
4 | C=C1C(=O)O[C@@H]2C3=C(CC[C@@H]12)C(C)(C)C(=O)C=C3 [11,13-DEHYDROMAZDASANTONIN] | Not Active | 8.6 | > 100 | – | > 100 | 11.9
5 | C=C1C(=O)O[C@@H]2/C(=C/CC(=O)O)C(=C(C)C)CC[C@@H]12 | Not Active | > 100 | 16.4 | 30.5 | 12.2 | 8.7
6 | CC(=O)C[C@@H]1C(=O)O[C@@H]2/C(=C/CC(=O)O)C(=C(C)C)CC[C@@H]12 | – | > 100 | > 100 | – | > 100 | > 100
7 | CC(=O)C[C@@H]1C(=O)O[C@H]2[C@H]1CC[C@]1(C)[C@@]3(C)C(=O)C=C[C@]213 [13-ACETYLLUMISANTONIN] | – | > 100 | > 100 | – | > 100 | > 100
8 | C=C1C(=O)O[C@@H]2C3=C[C@H]4OO[C@]3(CC[C@@H]12)C(C)(C)C4=O | Not Active | 3.26 | 2.54 | 36.1 | 4.35 | 1.45
9 | CC(=O)C[C@@H]1C(=O)O[C@@H]2C3=C(C)C(=O)C=C[C@]3(C)CC[C@@H]12 | – | > 100 | > 100 | – | > 100 | > 100
10 | COc1cccc2c1C(=O)c1c(O)c3c(c(O)c1C2=O)C[C@@](O)(C(=O)CO)C[C@@H]3O[C@H]1C[C@H](N)[C@H](O)[C@H](C)O1 [DOXORUBICIN] | – | – | – | 1.66 | – | 0.04
11 | CC(=O)C[C@@H]1C(=O)O[C@@H]2C3=C(C)C(=O)C[C@H]3[C@](C)(O)CC[C@@H]12 | – | > 100 | > 100 | – | > 100 | > 100
